Data: article PMC4544744 (Nature chemical biology, 2015)
“And” between values parts separate entries of the source, which are not always exact repeats. Equal values may be shown once.

What was measured:
WT Dcs1p = test: 31P NMR degradation; assay type: biochemical, S. cerevisiae
In short: (§1)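 Recombinant S. cerevisiae Dcs1p, expressed in E. coli BL21(DE3) codon plus and purified by Ni-NTA, TEV tag cleavage and size exclusion into 25 mM Hepes pH 8.0, 25 mM NaCl made in 100% D2O. 0.5 mM m7GpppG mixed with 50 nM enzyme at 27°C. Successive 31P spectra recorded over several hours, following substrate conversion to m7GMP and GDP.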

Dcs1p WT (H268N) [1] = biological target: T1, Dcs1p WT (H268N) (Saccharomyces cerevisiae, UniProt Q06151, H268N); test: Methyl NMR spectra, formation of asymmetric conformation; parameters: species or system S. cerevisiae
T1 sequence (Q06151 whole entry H268N): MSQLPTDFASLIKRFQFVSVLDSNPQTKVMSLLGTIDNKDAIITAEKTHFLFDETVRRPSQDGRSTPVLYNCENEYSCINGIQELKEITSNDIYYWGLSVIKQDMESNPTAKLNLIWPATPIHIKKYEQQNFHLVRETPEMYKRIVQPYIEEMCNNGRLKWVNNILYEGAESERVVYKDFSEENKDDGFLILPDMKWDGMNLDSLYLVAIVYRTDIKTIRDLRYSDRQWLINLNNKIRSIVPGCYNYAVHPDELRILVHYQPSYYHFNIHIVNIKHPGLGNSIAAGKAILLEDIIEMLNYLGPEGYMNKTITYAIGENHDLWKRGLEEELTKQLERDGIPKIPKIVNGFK

[2] = biological target: Dcs1p WT (H268N), full length (Saccharomyces cerevisiae, UniProt Q06151, H268N); test: ITC; assay type: binding, S. cerevisiae
Chain of Dcs1p WT (H268N), full length (Q06151 whole entry H268N, the tested form may be a part): as the sequence (Q06151 whole entry H268N) above
In short: (§2)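 Recombinant yeast Dcs1p carrying H268N, full length or C-terminal domain, purified by Ni-NTA, TEV cleavage and size exclusion. ITC at 25°C: m7GpppG or m7GMP injected into 0.5 mM enzyme solution.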

Dcs1p Y94A = test: 31P NMR degradation; assay type: biochemical, S. cerevisiae; details: Y94A enzyme; 31P NMR time series, 14 h
In short: as §1

Dcs1p K126A (H268N) [3] = biological target: T2, Dcs1p K126A (H268N) (Saccharomyces cerevisiae, UniProt Q06151, H268N/K126A); test: NMR titration; parameters: species or system S. cerevisiae; details: Kd open site (second binding event), determined using NMR
T2 sequence (Q06151 whole entry K126A/H268N): as the sequence (Q06151 whole entry H268N) above, with K126A counted along it
In short: (§3)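 Deuterated, Ile/Met methyl-labelled Dcs1p (H268N), 0.25 mM dimer in D2O buffer pH 8.0 at 27°C. Methyl-TROSY spectra recorded during stepwise m7GpppG addition, up to 20 molar equivalents (5 mM). Peak positions and intensities from all titration points fitted simultaneously to a sequential two-site binding model. Kd given as mean ± s.d. from Monte Carlo simulations varying data within their errors.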

Dcs1p K126A [4] = test: Longitudinal exchange NMR, domain flipping motions; parameters: species or system S. cerevisiae
Dcs1p WT (H268N) [5] = biological target: T1, Dcs1p WT (H268N); test: Longitudinal exchange NMR, domain flipping motions; parameters: species or system S. cerevisiae
In short: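 Methyl-TROSY longitudinal exchange spectra recorded with m7GpppG at 1:1, 1:2.5, 1:5 and 1:20 molar ratios. Mixing times 3–1000 ms. Rates fitted from auto- and cross-peak intensities versus mixing time.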

Dcs1p K126A [6] = test: 31P NMR degradation; assay type: biochemical, S. cerevisiae; details: high substrate excess
Dcs1p K126A (H268N) [7] = biological target: T2, Dcs1p K126A (H268N); test: ITC; assay type: binding, S. cerevisiae
In short: as §2

Dcs1p WT (H268N) [8] = biological target: T1, Dcs1p WT (H268N); test: NMR titration; parameters: species or system S. cerevisiae; details: Kd open site (second binding event), determined using NMR
In short: as §3

DcpS = details: cited from earlier work

**Q.** Which “enzymatic turnover / hydrolysis” value (WT Dcs1p; WT enzyme, 31P NMR time series, 14 h) does the source give for `Nc1nc2c(ncn2[C@@H]2O[C@H](COP(=O)(O)OP(=O)(O)OP(=O)(O)OC[C@H]3O[C@@H](n4cnc5c(=O)[nH]c(N)nc54)[C@H](O)[C@@H]3O)[C@@H](O)[C@H]2O)c(=O)[nH]1` [GpppG] here?
**A.** did not detect enzymatic turnover

**Q.** And the “formation of asymmetric conformation” value (Dcs1p WT (H268N) [1])?
**A.** observed no resonances corresponding to the asymmetric conformation

**Q.** For `C[n+]1cn([C@@H]2O[C@H](COP(=O)([O-])O)[C@@H](O)[C@H]2O)c2nc(N)[nH]c(=O)c21` [m7GMP, m^7G monophosphate], which “formation of asymmetric conformation” value (Dcs1p WT (H268N) [1]) is on record?
**A.** preserves the asymmetric form of the complex

**Q.** And the Kd ([2]; Kd (single-step binding, closed binding site), ITC, DcpS H268N)?
**A.** 1.1 ± 0.6 µM

**Q.** What about the “factor weaker interaction with closed binding site than the substrate” value ([2]; product vs substrate) of the same molecule?
**A.** 4

**Q.** And the “interaction with the second, open binding site” value ([2]; using ITC and NMR)?
**A.** not able to detect an interaction

**Q.** What does the source list for `C[n+]1cn([C@@H]2O[C@H](COP(=O)([O-])OP(=O)(O)OP(=O)(O)OC[C@H]3O[C@@H](n4cnc5c(=O)[nH]c(N)nc54)[C@H](O)[C@@H]3O)[C@@H](O)[C@H]2O)c2nc(N)[nH]c(=O)c21` [m7GpppG]?
**A.** Turnover rate (kcat) (WT Dcs1p; high substrate excess, 0.5 mM substrate, 50 nM enzyme, 27°C): 0.27 s^−1 under high substrate excess; enzymatic turnover / hydrolysis (Dcs1p Y94A): did not detect enzymatic turnover; Kd (Dcs1p K126A (H268N) [3]): 196 µM; Flipping rate (Dcs1p K126A [4]; K126A (H268N), under high and low substrate excess): < 1 Hz under high and low substrate excess; domain flipping rate (Dcs1p K126A [4]; K126A, substrate excess, based on detection limit of the experiment): less than 1 s^−1; domain flipping (exchange) rate (Dcs1p WT (H268N) [5]; 20-fold excess of substrate over dimeric enzyme, inactive H268N): 35.4 (± 4.8) s^−1 and 35.4 s^−1; Flipping rate (Dcs1p WT (H268N) [5]; low substrate excess): 8 Hz; Turnover rate (kcat) (Dcs1p K126A [6]): 0.48 s^−1 under high substrate excess; Kd (Dcs1p K126A (H268N) [7]): 0.24 µM; Kd (Dcs1p WT (H268N) [8]): 105 µM

**Q.** With `C[n+]1cn([C@@H]2O[C@H](COP(=O)(O)OP(=O)(O)O)[C@@H](O)[C@H]2O)c2nc(N)[nH]c(=O)c21` [m^7GDP, 7-methylguanosine diphosphate] as the molecule, how does the hydrolysis (DcpS) read?
**A.** not hydrolysed efficiently
